Compounds with a hit are over-represented: about 1.5% of the library has one in this group of screens.
PDI turbidity: PDI (human) enzyme inhibition. PDI insulin aggregation turbidity, A650, 90 min. inhibition, % at 10 µM. actives 0.052% (n = 350,000);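 active means mean inhibition across replicates of 30% or more, whatever share of single replicates reach that level; inconclusive means mean inhibition below 30% while every single replicate reaches 30%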
GSIS activator: GLuc luminescence reporter in INS-1E cells, primary screen for activators of glucose-dependent secretion of insulin | INS-1E GLuc reporter insulin secretion, 2-3 h | activation, % at 16.6 µM | actives 0.61% (n = 370,000) | AID 743287;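 active means lowest replicate activation of at least 40%, so every replicate reaches that level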;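 further: 0% = median of neutral control wells and 100% = median of IBMX positive control wells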
ERp5 inh: inhibitors of human ERp5 | inhibition, % at 9.99 µM | actives 0.05% (n = 350,000) | Q15084 | ERp5 insulin aggregation, absorbance 650 nm, 90 min;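 active means mean replicate inhibition above about 25%, with every replicate also reaching it, limit read from the data, passing the limit was not always enough; inconclusive means only one of those two criteria met; inactive means neither criterion met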
S100A4 MyoIIA: blocks human S100A4 binding to myosin IIA peptide. S100A4/TAMRA-MyoIIA peptide fluorescence polarization. inhibition, % at 10.7 µM. actives 0.14% (n = 360,000). AID 652163;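 active means mean inhibition of at least 70% across replicates, with every replicate also reaching that level; inconclusive means mean inhibition reaches 70% but some replicates fall short; inactive means mean inhibition below 70%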
Target sequence (P26447 whole entry, looked up): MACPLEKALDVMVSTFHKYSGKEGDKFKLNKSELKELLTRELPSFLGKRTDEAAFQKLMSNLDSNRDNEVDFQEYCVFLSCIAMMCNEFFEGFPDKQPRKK
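Test system: S100A4 monomer protein; Medium: HEPES pH 7.2 with CaCl2, KCl, NaCl, DTT, Triton; Probe or stimulus: TAMRA-labelled myosin IIA heavy-chain peptide probe, 5 nM; Doses: one dose per compound; Times: polarization read 5 min after assay mix addition, stable 5–60 min; Benchmarks: neutral control DMSO, positive control TFP.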
SIRT5 inh: blocks human SIRT5 desuccinylation of peptide | Q9NXA8 | Purified SirT5, succinyl-peptide AMC, trypsin-coupled fluorescence | inhibition, % at 15 µM | actives 1.1% (n = 330,000) | AID 652115; in the data active means inhibition above about 15%; inconclusive means no clear call, values can overlap the other calls
Target sequence (Q9NXA8 whole entry, looked up): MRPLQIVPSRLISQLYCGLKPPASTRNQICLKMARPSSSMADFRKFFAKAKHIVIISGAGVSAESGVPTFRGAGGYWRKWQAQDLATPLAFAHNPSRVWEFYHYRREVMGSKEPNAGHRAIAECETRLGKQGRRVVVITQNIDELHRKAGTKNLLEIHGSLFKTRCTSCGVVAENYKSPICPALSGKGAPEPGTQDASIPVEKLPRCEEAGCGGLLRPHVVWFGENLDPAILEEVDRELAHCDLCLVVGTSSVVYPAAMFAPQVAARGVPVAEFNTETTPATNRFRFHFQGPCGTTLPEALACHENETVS
Starred values were filed as active, the others as inactive; ? = inconclusive; nt = not tested or not shown; ! = not confirmed by another sample.

SMILES	PDI turbidity	GSIS activator	ERp5 inh	S100A4 MyoIIA	SIRT5 inh
CN(C)Cc1cn(CC[C@@H]2CC[C@H](NC(=O)Cc3cccnc3)[C@H](CO)O2)nn1	nt	7	1	-2	-3
C[C@H]1CN([C@@H](C)CO)S(=O)(=O)c2ccc(/C=C/c3ccccc3)cc2O[C@H]1CN(C)C(=O)NC1CCCCC1	0	6	-5	-3	26*!
C/C=C/c1ccc2c(c1)O[C@@H](CN(C)C(=O)NC1CCCCC1)[C@@H](C)CN([C@H](C)CO)S2(=O)=O	nt	-3	-2	0	3
CN1CCC(N(C)S(=O)(=O)c2ccc(NC(=O)COc3cccc(Cl)c3)cc2)CC1	-1	64*	-11	-5	-2
CO[C@@H]1CN(C)C(=O)c2cc(NS(=O)(=O)c3ccc(Cl)cc3)ccc2OC[C@@H](C)N(C)C[C@H]1C	nt	-4	6	-2	2
COc1ccccc1NC(=O)N[C@H]1CC[C@@H](CCNS(=O)(=O)c2ccccc2)O[C@H]1CO	nt	13	1	19	-1
O=C(CCc1ccccc1)Nc1nncs1	1	nt	nt	nt	nt
COc1ccc(CCNC(=O)C(C)Sc2ccc(C)cc2)cc1OC (stereo not drawn)	-3	53*	nt	nt	nt
C[C@H]1CN([C@@H](C)CO)C(=O)c2cc(NC(=O)CCC(F)(F)F)ccc2O[C@H]1CN(C)Cc1ccc(C(F)(F)F)cc1	nt	-18	1	3	20*
CCSc1ccc(C(=O)Nc2cccc(C)n2)cc1[N+](=O)[O-]	-1	59*	nt	nt	nt
CN1C(=O)c2cc(NC(=O)C3CCCC3)ccc2OC[C@H]2O[C@H](CC(=O)NCc3ccccc3F)CC[C@@H]21	nt	7	-4	-4	1
C[C@@H]1CCCCO[C@H](CN(C)Cc2ccccc2)[C@H](C)CN([C@@H](C)CO)C(=O)c2cc(NC(=O)CCCN(C)C)ccc2O1	nt	43	nt	nt	nt
C[C@@H]1CN([C@@H](C)CO)C(=O)c2cc(C#CCN(C)C)cnc2O[C@@H]1CN(C)Cc1ccc2c(c1)OCO2	nt	14	-1	2	2
CO/N=C/C(c1ccc(Cl)nc1)S(=O)(=O)c1ccccc1 (stereo not drawn)	-10	19	1	-1	21*
Nc1[nH]c(C(=O)c2ccccc2)c(-c2ccc(Cl)c(F)c2)c1C(=O)NCCc1c[nH]c2ccccc12	nt	-18	-1	-15	39*
C[C@H]1CN([C@@H](C)CO)C(=O)c2cc(C#CC3CCCCC3)cnc2O[C@H]1CN(C)S(=O)(=O)c1cccc(F)c1	nt	-14	-5	13	2
O=C(C1CCCCC1)N1C[C@@H](O)[C@H](n2cc(-c3ccc(F)cc3)nn2)C[C@@H]1c1ccccc1	-1	-19	4	12	28*
CCNC(=O)[C@@H]1[C@@H](CO)[C@@H]2Cn3c(ccc(-c4cccnc4)c3=O)[C@@H]2N1Cc1ccc2c(c1)OCO2	nt	-3	3	37	23*
Cc1nc(NC(=O)c2cccc(-c3cc4ccccc4oc3=O)c2)ccc1Br	-5	73*	nt	nt	nt
C[C@@H]1CN([C@@H](C)CO)C(=O)c2c(c3ccccc3n2C)-c2ccccc2CO[C@H]1CN(C)Cc1ccccc1	nt	-8	nt	nt	nt
COc1ccc(S(=O)(=O)Nc2ccc3c(c2)C(=O)N([C@@H](C)CO)C[C@H](C)[C@@H](CN(C)S(=O)(=O)c2ccccc2)OCCCC[C@H](C)O3)cc1	nt	-15	-4	4	14
C/C(=N/Oc1nc(C)cc(C)n1)c1ccc(F)cc1	0	64*	nt	nt	nt
Cc1ccccc1N=Nc1ccc(O)c2ncccc12	-3	nt	6	-3	-1
CC(C)(C)c1n[nH]c2c1CCCC2	1	30	1	-6	42*
O=c1ccc(S(=O)(=O)N2CCCC2)cn1Cc1nc(-c2ccc(F)cc2)no1	0	17	-6	-4	-4
SMILES	PDI turbidity	GSIS activator	ERp5 inh	S100A4 MyoIIA	SIRT5 inh
COc1ccc(/C=N/NC(=O)c2ccc(COc3ccccc3Cl)o2)cc1	2	3	1	0	-4
CCCC#Cc1ccc2c(c1)O[C@@H](CN(C)C(=O)c1cnccn1)[C@@H](C)CN([C@@H](C)CO)S2(=O)=O	nt	-13	-6	-1	28*
C[C@@H]1CN([C@@H](C)CO)C(=O)c2cc(NS(C)(=O)=O)ccc2O[C@@H](C)CCCCO[C@@H]1CN(C)C	nt	36	12	6	25*
COC(=O)[C@@H](Cc1ccccc1)NC(=O)/C=C/[C@H]1O[C@@H](n2cnc3c(NC(=O)c4ccccc4)ncnc32)[C@H](O)[C@@H]1O	nt	0	-2	-15	31*
CCS(=O)(=O)N1CCC2(CC1)CN(C(=O)c1ccc(F)cc1)[C@H](CO)c1[nH]c3cc(OC)ccc3c12	nt	9	-6	1	-6
COc1ccc(S(=O)(=O)N(C)C[C@@H]2OCCCC[C@@H](C)Oc3ccc(NC(=O)Nc4ccc(F)cc4)cc3C(=O)N([C@@H](C)CO)C[C@@H]2C)cc1	nt	-3	3	3	17*
O=C(COC(=O)c1ccc(Br)o1)Nc1ncc([N+](=O)[O-])s1	-6	-67	-15	1	16*
C[C@H]1CN([C@@H](C)CO)C(=O)c2cc(NC(=O)C3CCCCC3)ccc2O[C@H]1CN(C)Cc1ccc(-c2ccccc2)cc1	-18	-11	-2	8	40*!
C[C@H](CO)N1C[C@H](C)[C@@H](CN(C)Cc2ccc(Oc3ccccc3)cc2)Oc2c(NC(=O)c3ccc(-c4nccs4)cc3)cccc2C1=O	nt	-1	-2	3	16*
CCCN1[C@H](C(=O)OC)[C@@H](CO)[C@@H]2Cn3c(ccc(-c4ccccc4)c3=O)[C@@H]21	nt	0	-6	-6	1
COc1ccc(C2=Nn3c(nnc3-c3cccnc3)SC2)cc1OC	-2	nt	nt	nt	nt
COc1ccccc1CSc1nc2c(c(=O)n(C)c(=O)n2C)n1C	6	41*	3	-2	-4
CC(=O)N1c2ccc(S(=O)(=O)NCCC(=O)NC3CCC(C)CC3)cc2CC1C (stereo not drawn)	-5	8	-2	20	44*
O=C(Cn1ccccc1=S)c1ccc(Cl)c(Cl)c1	-2	36	4	9	-3
O=C(C[C@H]1C[C@H]2c3cc(NC(=O)Nc4ccccc4F)ccc3O[C@H]2[C@@H](CO)O1)NCc1ccc(Oc2ccccc2)cc1	nt	12	8	-1	0
CC(=O)N(c1ccc2oc(=O)sc2c1)S(=O)(=O)c1cccs1	25	nt	nt	nt	nt
COC(=O)C1=C(C)N(Cc2ccccc2C(F)(F)F)C(=NCc2ccc(OC)cc2)NC1c1ccc(Cl)cc1 (stereo not drawn)	nt	87*	-1	-2	13
CC(C)CC#Cc1ccc2c(c1)O[C@@H](CN(C)S(=O)(=O)c1cccc(F)c1)[C@H](C)CN([C@H](C)CO)S2(=O)=O	nt	-30	4	-9	19*
Cn1cnc2c(N/N=C/c3cccs3)ncnc21	3	9	4	39	15*
c1ccc(CCC2Cc3ccccc3N2)cc1 (stereo not drawn)	-42	21	-4	-40	15*
CO[C@@H]1CN(C)C(=O)c2cc(NC(=O)c3ccc(Oc4ccccc4)cc3)ccc2OC[C@H](C)NC[C@H]1C	nt	22	-1	9	100*
